Screening data: PubChem, The Scripps Research Institute Molecular Screening Center
M1 PAM: potentiates human M1 receptor response to acetylcholine; P11229; CHO-K1 hM1, Fluo-8 calcium fluorescence, ACh EC20; 0% = ACh EC20, 100% = maximal ACh; activation, % at 3 µM; actives 0.088% (n = 360,000); in the data active = activation above about 19%, passing the limit was not always enough
Target sequence (P11229 whole entry, looked up): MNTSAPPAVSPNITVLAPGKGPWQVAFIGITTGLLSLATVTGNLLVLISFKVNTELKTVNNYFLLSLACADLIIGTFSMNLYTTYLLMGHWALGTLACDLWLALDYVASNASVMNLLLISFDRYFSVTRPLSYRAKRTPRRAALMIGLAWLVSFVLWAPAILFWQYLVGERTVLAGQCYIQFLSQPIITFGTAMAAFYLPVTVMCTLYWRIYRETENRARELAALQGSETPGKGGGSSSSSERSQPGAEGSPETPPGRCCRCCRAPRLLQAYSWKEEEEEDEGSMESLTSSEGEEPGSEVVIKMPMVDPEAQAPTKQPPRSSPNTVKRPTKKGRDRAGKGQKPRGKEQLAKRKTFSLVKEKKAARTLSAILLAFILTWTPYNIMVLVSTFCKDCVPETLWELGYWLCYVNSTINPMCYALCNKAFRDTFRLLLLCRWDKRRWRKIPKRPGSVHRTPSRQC
M5 antag: blocks acetylcholine activation of human M5 receptor; P08912; CHO-hM5 cells, Fluo-8 calcium fluorescence, ACh EC80; inhibition, % at 3 µM; actives 0.59% (n = 360,000);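 active = inhibition above a per-plate cutoff, the mean of that plate's test compounds plus 3 SD, cut at about 27% in these data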;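 note: 0% = acetylcholine EC80 with DMSO and 100% = DMSO without agonist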
CHRM1 agonist: agonists of human M1 muscarinic receptor; P11229; CHO-K1 hM1, Fluo-8 calcium fluorescence, agonist mode; 0% DMSO, 100% acetylcholine EC100; activation, % at 3 µM; actives 0.33% (n = 360,000);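 active = activation above the run's mean compound activation plus 3 SD, cut at about 16% in these data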;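 note: peak over basal fluorescence ratio within a 140 s kinetic read after compound addition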
M5 PAM: CHRM5 positive allosteric modulation; CHO-K1 hM5, Fluo-8 calcium, ACh EC20 PAM; 0% = ACh EC20, 100% = ACh EC100; activation, % at 3 µM; actives 0.3% (n = 360,000);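 active = activation above the run cutoff, the mean activation of all test compounds plus 3 SD, cut at about 18% in these data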
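Assay system: CHO-K1 hM5 cells. Also added: acetylcholine at EC20 concentration, added after compound. Dosing: 3 µM, single dose. Times: compound preincubation 140 s before EC20 acetylcholine addition. Signal: Fluo-8 calcium fluorescence. Measure: % activation relative to EC20 and EC100 ACh responses. Repeats: singlicate, one well per test compound.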
M1 antag: antagonists of human M1 muscarinic receptor; P11229; CHO-K1 hM1, Fluo-8 calcium fluorescence, ACh EC80 antagonist; inhibition, % at 3 µM; actives 1.3% (n = 360,000);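 active = percent inhibition above its own plate's cutoff, namely the mean of that plate's compound wells plus 3 SD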;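 note: peak over basal fluorescence ratio during 140 s after agonist addition; 0% = ACh EC80 plus DMSO and 100% = DMSO alone without agonist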
M5 ag: agonists of human muscarinic M5 receptor (CHRM5); AID 624037; P08912; actives 0.19% (n = 360,000); activation, % at 3 µM; CHO-K1 hM5 cells, Fluo-8 calcium fluorescence; 0% DMSO wells, 100% maximal acetylcholine response;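 active = activation above the run's mean over test compounds plus 3 SD, cut at about 23% in these data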;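 note: signal is peak over basal fluorescence ratio across the kinetic read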
* hit, by the source's call; / = no result shown; ! = not active in a repeat. Only some compounds are listed: those with a hit (about 2.1% of all), similar ones and a draw of the others.

SMILES	M1 PAM	M5 antag	CHRM1 agonist	M5 PAM	M1 antag	M5 ag
O=C(NCCc1ccc(F)cc1)C1CCCO1 (configuration not stated)	3	7	-2	-6	-9	1
CC(=O)c1ccc(NC(=O)Nc2ccc(Cl)cc2)cc1	-18	24	1	-21	29	10
Cc1ccc(NC(=O)N(CCCN2CCOCC2)Cc2cccs2)cc1C	32*	-7	-3	-2	-31	-1
Cc1ccc2c(c1)C1CN(C)CCC1N2C(=O)c1ccc(Cl)c(S(=O)(=O)N2CCOCC2)c1 (configuration not stated)	-22	3	-5	0	79*	-14
COC(=O)C[C@H]1C=C[C@@H](NC(=O)C2CC2)[C@@H](CO)O1	/	-8	/	20*	/	1
COc1ccc(CNC(=O)COC(=O)c2cc3ccccc3o2)cc1	-13	-2	-2	2	29*	7
CNC(=O)CSc1nnnn1CCCOC	0	7	-3	4	43*	-4
CCSc1nsc(NC(=O)Nc2cccc(F)c2)n1	-12	17	4	-20	38*	14
C/C(N)=C(/C#N)C(=O)COC(=O)c1ccc(C)c(S(=O)(=O)N2CCCCC2)c1	5	6	0	33*	-2	8
CCn1nnnc1SCC(=O)NCc1ccc2c(c1)OCO2	14	-4	-2	3	-2	1
COc1ccc(CNC(=O)C(C)N2C(=O)NC3(CCCCCCC3)C2=O)cc1 (configuration not stated)	6	3	-3	6	-7	1
C[C@H](NC(=O)OC(C)(C)C)C(=O)N/N=C/c1cccc2nccnc12	4	7	-2	-10	-5	3
COc1cccc(C(=O)NCC(=O)N2CCN(c3ccc(C(F)(F)F)cn3)CC2)c1	-13	6	-2	0	37*	5
CC(C)Nc1nc(NNc2nc(Cl)nc(NC(C)(C)C)n2)nc(NC(C)C)n1	4	-1	-1	4	-3	9
COc1cccc(NC(=O)Nc2cc(Cl)ccc2C)c1	-12	32*	-3	-7	3	0
COc1ccc(N2C(=O)CSC2c2ccc(F)c(F)c2)cc1 (configuration not stated)	-5	4	-6	-7	13	-9
Fc1ccccc1CNC(=S)Nc1cccc(C(F)(F)F)c1	-13	27*	-4	-20	22	6
CCO/C=C1/C(=O)N(Cc2ccccc2)C(=O)c2ccccc21	-4	-5	-8	-3	9	-2
CC(C)(C)C(=O)N1CCC2CC1c1cc(-c3ccc4c(c3)OCO4)ccc12 (configuration not stated)	-17	3	-10	-9	25	-1
CCCCCCC[C@@H](C/C=C/CCC(=O)N(C)C/C(=C/Cl)C/C(=C\C(=O)N1CC(OC)=CC1=O)OC)OC	-11	12	-4	-13	33*	0
Cc1ccc(C(=O)Nc2ncc([N+](=O)[O-])s2)cc1	-11	32*	3	-19	12	2
CN(C)CCOC(=O)C1(c2ccccc2)CCCC1	-23	86*	-5	-20	100*	-8
CC1CCC(C(C)C)C(OC(=O)Cn2c(-c3ccccc3)[n+](C)c3ccccc32)C1 (configuration not stated)	-17	25	-7	-14	43*!	-5
c1ccc(COc2ccc(OCCCNC3CCCC3)cc2)cc1	-23	4	3	-13	29*	-7
O=C(COC(=O)CSc1nnc(-c2ccc(Cl)cc2)o1)NCc1ccc2c(c1)OCO2	2	-9	-3	2	0	-5
SMILES	M1 PAM	M5 antag	CHRM1 agonist	M5 PAM	M1 antag	M5 ag
O=C(CC1OC(=O)c2ccccc21)Nc1ccc(Cl)c(S(=O)(=O)N2CCCCC2)c1 (configuration not stated)	1	6	0	-10	-1	5
O=C(Nc1ccc(Cl)c(Cl)c1)c1ccncc1	5	-10	-1	0	3	-1
COc1cccc(CC2(CO)CCN(S(=O)(=O)N(C)C)CC2)c1	-10	-8	-2	1	3	-1
CCC(=O)c1ccc(OC(=O)c2ccc(Br)o2)cc1	-12	0	81*	-7	11	36*
O=C(OCC(=O)N1CCc2ccccc21)c1cc(S(=O)(=O)N2CCOCC2)ccc1F	9	5	-7	0	-14	-3
CCC(C)n1c(NC(=O)c2ccccc2)c(C#N)c2nc3ccccc3nc21 (configuration not stated)	4	-5	-1	19*	-22	17
Cc1ccnc(N/C=C(\C#N)c2nc(-c3cccc(Br)c3)cs2)c1	-23	21	161*	-14	43*	53*
COc1ccc(C(C)=O)cc1COC(=O)CNC(=O)C1CCCCC1	4	15	-3	-6	-3	-2
CC1=[N+](C)c2c(ccc3cccnc23)C1(C)C	-19	37*	-10	-18	29	2
Cc1ccc(Cl)cc1N1CCN(C(=O)CSc2nnc3n2C(C)(C)Cc2ccccc2-3)CC1	-15	41*	1	-24	50*	4
O=C(Nc1ccc(Cl)cc1)N(CCCN1CCOCC1)Cc1cccs1	-12	3	-9	-3	5	0
O=S(=O)(Nc1ccc(S(=O)(=O)N2CCCC2)cc1)c1ccc(F)cc1	15	-4	-1	8	-16	-2
COc1cc2c(cc1OC)C(C)N(CC(=O)Nc1ccc(S(=O)(=O)N3CCCC3)cc1)CC2 (configuration not stated)	-25	11	-3	-9	58*	-7
Cc1ccc(CC(CC(=O)O)C(=O)NCC23CC4CC(CC(C4)C2)C3)cc1 (configuration not stated)	-5	7	-2	-5	3	0
CCCCNc1c(-c2ccc(OC)c(SC(C)CC)c2)nc2ccc(C)cn12 (configuration not stated)	-22	14	-6	-30	37*	1
Cc1ccc(C(c2sc3nc(C)nn3c2O)N2CCN(CCO)CC2)cc1 (configuration not stated)	6	-2	-4	4	-8	2
CCOC(=O)c1ccc(NC(=S)N2CCCC(C(=O)OCC)C2)cc1 (configuration not stated)	-37	17	76*	-6	69*	23
